Source: ChEMBL document CHEMBL1122573, “Novel N-hydroxyguanidine derivatives as anticancer and antiviral agents” (J Med Chem, 1984)
Values after ≈ are worked out from the molar mass of the structure shown.

How the values were obtained:
L1210 [1] = experiment: Activity against cultured L1210 leukemic cells was determined in vitro, after 48 hr of incubation. Compound dose that causes 50 % inhibition was reported; assay type: functional; settings: Mus musculus, L1210, 48 h; read-out: ID50 (the source's name)
In short: (§1)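 L1210 cells in RPMI with 10% fetal calf serum, amino acids, vitamins and penicillin-streptomycin, seeded at 4.0–6.0 × 10^4 cells/mL in duplicate per concentration. At least six concentrations in 1:5 dilutions; 24–48 h humidified incubation under 5% CO2. Cells were counted with a Coulter counter, with untreated and Me2SO controls. ID values were derived by a previously described method.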

Gallus gallus [2] = species on record: Gallus gallus; experiment: Compound dose that inhibits transformation of chick embryo fibroblasts by Rous sarcoma virus, after 15 hr of incubation was determined in vitro. Compound dose that causes 84 % inhibition was reported.; assay type: functional
In short: (§2)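 Focus-formation assay with Rous sarcoma virus Schmidt-Ruppin subgroup D on confluent secondary chicken fibroblast monolayers (5 × 10^5 cells/plate). Compounds in DMSO (final <1%) were serially diluted from 10^-2 to 10^-5 M solutions before addition. Infection was ~150–200 focus-forming units per dish for 15 h at 37 °C. A 0.9% agar overlay held the same compound dilutions and was re-fed at day 3. Foci were scored 7–10 days post-infection, with virus-only and drug-only controls.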

L1210 [3] = experiment: Activity against cultured L1210 leukemic cells was determined in vitro, after 48 h of incubation. Compound dose that causes 16 % inhibition was reported; assay type: functional, Mus musculus; in short: as §1
Gallus gallus [4] = species on record: Gallus gallus; experiment: Compound dose that inhibits transformation of chick embryo fibroblasts by Rous sarcoma virus, after 15 hr of incubation was determined in vitro. Compound dose that causes 16 % inhibition was reported.; assay type: functional; in short: as §2
L1210 [5] = experiment: Activity against cultured L1210 leukemic cells was determined in vitro, after 48 hr of incubation. Compound dose that causes 84 % inhibition was reported; assay type: functional, Mus musculus; in short: as §1
Gallus gallus [6] = species on record: Gallus gallus; experiment: Compound dose that inhibits transformation of chick embryo fibroblasts by Rous sarcoma virus, after 15 hr of incubation was determined in vitro. Compound dose that causes 50 % inhibition was reported.; assay type: functional; settings: read-out: ID50 (the source's name); in short: as §2
[7] = Compound dose that causes lethality by 50 %, was tested in mice; assay type: ADME, organism-based; settings: mouse, in vivo
In short: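 C57 Bl/6J mice, six per dose level. Drug was ground with an equal weight of acacia and suspended in saline, then dosed intraperitoneally by body weight.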

[8] = tested on: Moloney murine sarcoma virus; experiment: Compound was tested for 50% inhibitory dose against Moloney sarcoma virus; assay type: functional; settings: read-out: ID50 (the source's name)

SMILES | IC50 (L1210 [1]) | ID84 (Gallus gallus [2]) | ID16 (L1210 [3]) | ID16 (Gallus gallus [4]) | ID84 (L1210 [5]) | IC50 (Gallus gallus [6]) | LD50 [7] | IC50 [8]
Cc1ccsc1/C=N/N=C(/N)NO | 33.2 µM | 57.9 µM | 16.89 µM | 5.89 µM | 65.3 µM | 18.5 µM | – | –
N/C(=N/N=C/c1ccccn1)NO | 10.9 µM | 7.55 µM | 4.4 µM | 1.01 µM | 27 µM | 2.76 µM | 315 mg/kg | –
COc1cccc(/C=N/NC(=N)NO)c1 | 16 µM | 44.06 µM | 4.2 µM | 7.15 µM | 60.9 µM | 17.8 µM | – | –
Cc1cccc(/C=N/N=C(\N)NO)n1 | 42.1 µM | 361.3 µM | 19.76 µM | 36 µM | 89.6 µM | 114 µM | – | –
NC(/N=N/c1c(O)[nH]c2ccc(F)cc12)=N\O | 48.4 µM | 62.25 µM | 17.8 µM | 5.36 µM | 132 µM | 18.3 µM | – | –
N/C(=N\O)N/N=C/c1cccc(C(F)(F)F)c1 | 15.1 µM | 40.61 µM | 2.35 µM | 8.19 µM | 96.4 µM | 18.2 µM | – | –
N/C(=N\O)N/N=C/C1CCCCC1 | 21.2 µM | 60.4 µM | 9.34 µM | 9.11 µM | 48.4 µM | 23.4 µM | – | –
N/C(=N\O)N/N=C/c1cccs1 | 34.1 µM | 38.04 µM | 81.7 µM | 3.64 µM | 143 µM | 11.8 µM | – | –
CCCCOc1cccc(/C=N/N=C(\N)NO)c1 | 8.54 µM | 38.96 µM | 3 µM | 2.66 µM | 24.3 µM | 10.2 µM | – | –
CCCCCCOc1cccc(/C=N/N=C(\N)NO)c1 | 7.8 µM | 54.56 µM | 2.96 µM | 1.18 µM | 20.6 µM | 8.02 µM | – | –
N/C(=N\O)N/N=C/c1cccc(I)c1 | 12.5 µM | 13.33 µM | 4.07 µM | 0.9 µM | 38.5 µM | 3.45 µM | 190 mg/kg | –
N=C(NN)NO | 126 µM | 2438 µM | 57.1 µM | 15.63 µM | 311 µM | 195 µM | – | –
N=C(N)NO.O=S(=O)(O)O [HYDROXYGUANIDINE SULFATE] | 59.5 µM | 725.8 µM | 95.8 µM | 192.7 µM | 370 µM | 374 µM | – | –
N=C(N)NO [HYDROXYGUANIDINE] | – | – | – | – | – | – | – | 2 µg/mL (≈ 26.6 µM)
NC(=O)NO [HYDROXYUREA] | 60.6 µM | – | 1.99 µM | – | 181 µM | – | – | –
